The target in series [1] is T1, Aromatase (Homo sapiens, UniProt P11511).
T1 sequence (P11511 whole entry): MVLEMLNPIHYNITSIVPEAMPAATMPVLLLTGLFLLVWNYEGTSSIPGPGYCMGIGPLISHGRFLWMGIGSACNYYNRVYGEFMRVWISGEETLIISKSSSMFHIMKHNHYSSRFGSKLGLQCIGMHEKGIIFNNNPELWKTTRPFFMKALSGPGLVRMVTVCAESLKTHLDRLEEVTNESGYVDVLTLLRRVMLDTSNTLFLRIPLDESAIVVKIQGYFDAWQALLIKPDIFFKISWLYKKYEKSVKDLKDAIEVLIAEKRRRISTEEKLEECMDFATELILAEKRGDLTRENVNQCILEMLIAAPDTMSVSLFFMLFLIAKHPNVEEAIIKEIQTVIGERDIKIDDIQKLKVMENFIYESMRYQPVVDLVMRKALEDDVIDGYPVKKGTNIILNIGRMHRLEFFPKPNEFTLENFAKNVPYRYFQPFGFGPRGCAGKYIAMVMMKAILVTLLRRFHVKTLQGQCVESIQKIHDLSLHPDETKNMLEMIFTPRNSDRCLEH
In words: Percent inhibition at 2 uM against aromatase protein from human placental microsomes using [1-beta-3H]-androstenedione. Put shortly: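 Screening used 20 µg microsomal protein from human placenta, 40 nM [1β-3H]androstenedione (1 µCi) and inhibitor at 2 µM in 67 mM K phosphate pH 7.4. Reaction was started with 150 µM NADPH and run 15 min at 37 °C. 3H2O release was measured by scintillation counting after chloroform and charcoal-dextran cleanup. Inhibition is given relative to the no-inhibitor control. Triplicates.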

The target in series [2] is T1, Aromatase. In words: Inhibitory concentration against aromatase protein from human placental microsomes using [1-beta-3H]-androstenedione; Competitive inhibition. Put shortly:
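Human placental microsomes in 67 mM K phosphate pH 7.4 with 200 nM [1β-3H]androstenedione (1 µCi) and graded inhibitor concentrations; inhibitors were dissolved in ethanol. Reaction was started with 150 µM NADPH and run 15 min at 37 °C. 3H2O was extracted with chloroform and dextran-coated charcoal, then scintillation counted. Triplicates.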

Series [3] addresses T1, Aromatase. In words: Inhibition constant against aromatase protein from human placental microsomes using [1-beta-3H]-androstenedione; Competitive inhibition. Put shortly: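 Microsomes from human placenta. Kinetic runs used 10-30 nM [1β-3H]androstenedione with 150 µM NADPH, a range of inhibitor and substrate concentrations, and 5 min at 37 °C in 67 mM K phosphate pH 7.4. Released 3H2O was separated with chloroform and dextran-coated charcoal, then scintillation counted. Inhibition type was taken from Lineweaver-Burk plots and Ki from Dixon plots. Triplicates.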

For series [4], the target named is T1, Aromatase. In words: Ratio of Michaelis-Menten constant and inhibition constant for aromatase enzyme; Competitive inhibition. Put shortly:
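Ratio of substrate Km to Ki. Km for androstenedione and Ki come from the same placental-microsome kinetic runs: 10-30 nM [1β-3H]androstenedione, 150 µM NADPH, 5 min at 37 °C, with 3H2O release as the read-out. Ki was taken from Dixon plots.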

Substrate in series [5]: C[C@]12CCC(=O)C=C1CC[C@@H]1[C@@H]2CC[C@]2(C)C(=O)CC[C@@H]12
In words: Michaelis-Menten constant against Aromatase. Set-up: species or system Homo sapiens. Put shortly:
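Human placental microsomes (cotyledon homogenate, differential centrifugation, stored -80 °C), 67 mM potassium phosphate pH 7.4. Kinetic runs used 10-30 nM [1β-3H]androstenedione, NADPH 150 µM to start, 5 min at 37 °C. Aromatization read as released 3H2O after chloroform and dextran-charcoal extraction, by scintillation counting. Lineweaver-Burk analysis; points are means of three determinations.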

As usually defined, the inhibition is the share of the control response that was lost under treatment. Lower therefore signals a weak effect. The term IC50 denotes the concentration at which inhibition is half-maximal. Higher therefore signals lower potency. A word on the Ki: it is the dissociation constant of the complex between target and ligand, obtained from inhibition or displacement. One may read the Km as the substrate concentration at which the rate is half of its maximum.

Consider `C[C@]12CCC3C(CC[C@@]4(C=O)OC(=O)CC[C@]34C)C1CCC2=O` (stereo partly specified), for which, at Aromatase [1], the inhibition at 2 µM was determined as 11%.
The same measure, in the same setting: under `C[C@]12CCC3C(CC[C@H]4[C@@H](O)[C@H](O)CC[C@]34C)C1CCC(=O)O2` (stereo partly specified) stands 8.1%.
On Aromatase [1], `C[C@]12CC[C@H]3O[C@H]3[C@@H]1CC[C@@H]1[C@@H]2CC[C@]2(C)C(=O)CC[C@@H]12` yielded an inhibition at 2 µM of 96.4%. In addition, on Aromatase [2], the 50% inhibitory concentration (IC50) worked out at 145 nM. The molecule further registered a Ki at Aromatase [3] of 38 nM. For the same molecule, the Km/Ki on Aromatase [4] came out at 1.51.
On Aromatase [1], `C[C@]12CCC3C(CC[C@H]4C(=O)[C@H](O)CC[C@]34C)C1CCC(=O)O2` (stereo partly specified) came in with an inhibition at 2 µM of 16.6%.
`C[C@]12CCC(=O)C(O)=C1CCC1C2CC[C@]2(C)OC(=O)CCC12` (stereo partly specified) gave an inhibition at 2 µM against Aromatase [1] of 72.5%. At Aromatase [2], this molecule came in with an IC50 of 1850 nM. The Ki on Aromatase [3] was determined as 660 nM. The Km/Ki at Aromatase [4] stood at 0.087.
On the same counts, the results for `C[C@]12CCC3C(CC[C@H]4C=CCC[C@]34C)C1CCC2=O` (stereo partly specified) are 95.9%, 225 nM, 50 nM and 1.15.
Take `C[C@]12CCC3C(CC[C@H]4C(O)(C#N)[C@H](O)CC[C@]34C)C1CCC(=O)O2` (stereo partly specified): at Aromatase [1], testing at 2 µM gave an inhibition of 17.6%.
At Aromatase [1], `C[C@]12CCC(=O)C(O)=C1CC[C@@H]1[C@@H]2CC[C@]2(C)C(=O)CC[C@@H]12` [FORMESTANE] registered an inhibition at 2 µM of 99.1%. At Aromatase [2], this molecule registered an IC50 of 42 nM.
`C[C@]12CC[C@@H](O)[C@H](O)[C@@H]1CC[C@@H]1[C@@H]2CC[C@]2(C)C(=O)CC[C@@H]12` returned an inhibition at 2 µM against Aromatase [1] of 34.6%.
The same measure, in the same setting: under `C[C@]12CC[C@H](O)[C@@H](O)[C@H]1CC[C@@H]1[C@@H]2CC[C@]2(C)C(=O)CC[C@@H]12` stands 10.1%; under `C[C@]12CCC3C(CC[C@@H]4[C@H]5O[C@H]5CC[C@]34C)C1CCC2=O` (stereo partly specified), 14.6%.
Molecule `C[C@]12CC[C@@H](O)C(=O)[C@@H]1CC[C@@H]1[C@@H]2CC[C@]2(C)C(=O)CC[C@@H]12` showed an inhibition at 2 µM against Aromatase [1] of 83.3%. The molecule further returned an IC50 at Aromatase [2] of 670 nM. The Ki at Aromatase [3] is 147 nM. Besides, the Km/Ki at Aromatase [4] was determined as 0.39.

B1: Aromatase (Homo sapiens) (protein)
chain: MVLEMLNPIHYNITSIVPEAMPAATMPVLLLTGLFLLVWNYEGTSSIPGPGYCMGIGPLISHGRFLWMGIGSACNYYNRVYGEFMRVWISGEETLIISKSSSMFHIMKHNHYSSRFGSKLGLQCIGMHEKGIIFNNNPELWKTTRPFFMKALSGPGLVRMVTVCAESLKTHLDRLEEVTNESGYVDVLTLLRRVMLDTSNTLFLRIPLDESAIVVKIQGYFDAWQALLIKPDIFFKISWLYKKYEKSVKDLKDAIEVLIAEKRRRISTEEKLEECMDFATELILAEKRGDLTRENVNQCILEMLIAAPDTMSVSLFFMLFLIAKHPNVEEAIIKEIQTVIGERDIKIDDIQKLKVMENFIYESMRYQPVVDLVMRKALEDDVIDGYPVKKGTNIILNIGRMHRLEFFPKPNEFTLENFAKNVPYRYFQPFGFGPRGCAGKYIAMVMMKAILVTLLRRFHVKTLQGQCVESIQKIHDLSLHPDETKNMLEMIFTPRNSDRCLEH
On to B1, for which, in series [5], the Michaelis constant (Km) worked out at 0.0575 µM.
